pIC50: −log10 of the molar value. Converted amounts (≈) assume the structure as drawn.
Tests used:
[1] = target: Human immunodeficiency virus type 1 reverse transcriptase (Human immunodeficiency virus 1, UniProt Q72547); assay: Inhibition of wild type HIV1 RT polymerase by SPA
[2] = target: Human immunodeficiency virus type 1 reverse transcriptase (Human immunodeficiency virus 1, UniProt Q72547, K103N); assay: Inhibition of HIV1 RT polymerase K103N mutant by SPA
[3] = target: Human immunodeficiency virus type 1 reverse transcriptase (Human immunodeficiency virus 1, UniProt Q72547, Y181C); assay: Inhibition of HIV1 RT polymerase Y181C mutant by SPA
[4] = test system: Human immunodeficiency virus 1; assay: Antiviral activity against wild type HIV1 infected in human MT4 cells after 72 hrs in presence of 10% fetal bovine serum; assay type: functional; conditions: Human immunodeficiency virus 1, MT4, 72 h; read-out: CIC95
Outline: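 MT-4 human T-lymphoid cells in RPMI 1640 with 10% FBS. CIC95 is the concentration that inhibits viral spread by >95%. Values are either geometric means of two determinations or given with standard deviations for n > 3 or n > 50.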

[5] = test system: Human immunodeficiency virus 1; assay: Antiviral activity against HIV1 with reverse transcriptase K103N mutant infected in human MT4 cells after 72 hrs in presence of 10% fetal bovine serum; assay type: functional; conditions: Human immunodeficiency virus 1, MT4, 72 h; read-out: CIC95
Outline: (§1)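 Mutant HIV-1 spread was assayed in MT-4 human T-lymphoid cells kept in RPMI 1640 with 10% FBS. CIC95 is the concentration that inhibits viral spread by >95%. Values are geometric means of two determinations, or mean with standard deviation where n > 3. Cytotoxicity was checked up to an assay limit of 8.3 µM.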

[6] = test system: Human immunodeficiency virus 1; assay: Antiviral activity against HIV1 with reverse transcriptase Y181C mutant infected in human MT4 cells after 72 hrs in presence of 10% fetal bovine serum; assay type: functional; conditions: Human immunodeficiency virus 1, MT4, 72 h; read-out: CIC95; outline: as §1
[7] = test system: Human immunodeficiency virus 1; assay: Antiviral activity against wild type HIV1 infected in human MT4 cells after 72 hrs in presence of 50% normal human serum; assay type: functional; conditions: Human immunodeficiency virus 1, MT4, 72 h; read-out: CIC95
Outline: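 MT-4 human T-lymphoid cells in RPMI 1640 with 50% NHS. CIC95 is the concentration that inhibits viral spread by >95%. Values are either geometric means of two determinations or given with standard deviations for n > 3 or n > 50.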

[8] = Half life in Sprague-Dawley rat at 10 mg/kg, po and 2 mg/kg, iv; assay type: ADME, organism-based; conditions: in vivo
[9] = Clearance in Sprague-Dawley rat at 10 mg/kg, po and 2 mg/kg, iv; assay type: ADME, organism-based; conditions: in vivo
[10] = AUC in Sprague-Dawley rat at 10 mg/kg, po; assay type: ADME, organism-based; design: dose 10 mg/kg, route oral; conditions: plasma
[11] = Volume of distribution in Sprague-Dawley rat at 10 mg/kg, po and 2 mg/kg, iv; assay type: ADME, organism-based; conditions: in vivo
[12] = Oral bioavailability in Sprague-Dawley rat at 10 mg/kg; assay type: ADME, organism-based; conditions: in vivo
[13] = Half life in Beagle dog at 2 mg/kg, po and 0.25 mg/kg, iv; assay type: ADME, organism-based, Canis lupus familiaris; conditions: in vivo
Outline: (§2)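 Two beagle dogs, averaged. Oral dose 2 mpk in Imwitor/Tween; intravenous dose 0.25 mpk in DMSO.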

[14] = Clearance in Beagle dog at 2 mg/kg, po and 0.25 mg/kg, iv; assay type: ADME, organism-based, Canis lupus familiaris; conditions: in vivo; outline: as §2
[15] = AUC in Beagle dog at 2 mg/kg, po; assay type: ADME, organism-based, Canis lupus familiaris; design: dose 2 mg/kg, route oral; conditions: plasma; outline: as §2
[16] = Volume of distribution in Beagle dog at 2 mg/kg, po and 0.25 mg/kg, iv; assay type: ADME, organism-based, Canis lupus familiaris; conditions: in vivo; outline: as §2
[17] = Oral bioavailability in Beagle dog at 2 mg/kg; assay type: ADME, organism-based, Canis lupus familiaris; conditions: in vivo; outline: as §2
[18] = Half life in rhesus monkey at 10 mg/kg, po and 1 mg/kg, iv; assay type: ADME, organism-based, Macaca mulatta; conditions: in vivo
Outline: (§3)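 Two rhesus macaques, averaged. Oral dose 10 mpk in Imwitor/Tween; intravenous dose 1 mpk in DMSO.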

[19] = Clearance in rhesus monkey at 10 mg/kg, po and 1 mg/kg, iv; assay type: ADME, organism-based, Macaca mulatta; conditions: in vivo; outline: as §3
[20] = AUC in rhesus monkey at 10 mg/kg, po; assay type: ADME, organism-based, Macaca mulatta; design: dose 10 mg/kg, route oral; conditions: plasma
[21] = Volume of distribution in rhesus monkey at 10 mg/kg, po and 1 mg/kg, iv; assay type: ADME, organism-based, Macaca mulatta; conditions: in vivo; outline: as §3
[22] = Oral bioavailability in rhesus monkey at 10 mg/kg; assay type: ADME, organism-based, Macaca mulatta; conditions: in vivo
[23] = Solubility at pH 7; assay type: physicochemical; conditions: buffer
[24] = Solubility at pH 2; assay type: physicochemical; conditions: buffer
[25] = test system: Human immunodeficiency virus 1; assay: Antiviral activity against wild type HIV1 in presence of 40% normal human serum; assay type: functional, organism-based
Outline: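 Monogram Bioscience PhenoScreen cell-culture assay run with 40% NHS. […] Value is the geometric mean of n = 2.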

[26] = test system: Human immunodeficiency virus 1; assay: Antiviral activity against HIV1 with reverse transcriptase G190A mutant in presence of 40% normal human serum; assay type: functional, organism-based
[27] = test system: Human immunodeficiency virus 1; assay: Antiviral activity against HIV1 with reverse transcriptase G190S mutant in presence of 40% normal human serum; assay type: functional, organism-based
[28] = test system: Human immunodeficiency virus 1; assay: Antiviral activity against HIV1 with reverse transcriptase L100I mutant in presence of 40% normal human serum; assay type: functional, organism-based
[29] = test system: Human immunodeficiency virus 1; assay: Antiviral activity against HIV1 with reverse transcriptase K103N mutant in presence of 40% normal human serum; assay type: functional, organism-based
[30] = test system: Human immunodeficiency virus 1; assay: Antiviral activity against HIV1 with reverse transcriptase Y181C mutant in presence of 40% normal human serum; assay type: functional, organism-based
[31] = test system: Human immunodeficiency virus 1; assay: Antiviral activity against HIV1 with reverse transcriptase Y188L mutant in presence of 40% normal human serum; assay type: functional, organism-based
[32] = test system: Human immunodeficiency virus 1; assay: Antiviral activity against HIV1 with reverse transcriptase K101E/G190A mutant in presence of 40% normal human serum; assay type: functional, organism-based
[33] = test system: Human immunodeficiency virus 1; assay: Antiviral activity against HIV1 with reverse transcriptase K103N/G190A mutant in presence of 40% normal human serum; assay type: functional, organism-based
[34] = test system: Human immunodeficiency virus 1; assay: Antiviral activity against HIV1 with reverse transcriptase K103N/P225H mutant in presence of 40% normal human serum; assay type: functional, organism-based
[35] = test system: Human immunodeficiency virus 1; assay: Antiviral activity against HIV1 with reverse transcriptase K103N/V179E mutant in presence of 40% normal human serum; assay type: functional, organism-based
[36] = test system: Human immunodeficiency virus 1; assay: Antiviral activity against HIV1 with reverse transcriptase K103N/Y181C mutant in presence of 40% normal human serum; assay type: functional, organism-based
[37] = test system: Human immunodeficiency virus 1; assay: Antiviral activity against HIV1 with reverse transcriptase Y181C/G190A mutant in presence of 40% normal human serum; assay type: functional, organism-based

Structure (SMILES): N#Cc1cc(Cl)cc(Oc2cc(OCc3n[nH]c4ncccc34)ccc2Cl)c1
- pIC50 [1]: 9.40
- pIC50 [2]: 9.30
- pIC50 [3]: 9.70
- IC95 [4]: 10.3 nM
- IC95 [5]: 14.6 nM
- IC95 [6]: 22 nM
- IC95 [7]: 34 nM
- half-life [8]: 4.1 h
- clearance [9]: 28 mL/min/kg
- AUC [10]: 9.5 µM·h
- Vd [11]: 5.3 L/kg
- bioavailability [12]: 58%
- half-life [13]: 11.8 h
- clearance [14]: 8.9 mL/min/kg
- AUC [15]: 1.6 µM·h
- Vd [16]: 2.6 L/kg
- bioavailability [17]: 17%
- half-life [18]: 8.2 h
- clearance [19]: 19 mL/min/kg
- AUC [20]: 0.3 µM·h
- Vd [21]: 4.4 L/kg
- bioavailability [22]: 3%
- solubility [23]: 0.1 µg/mL (≈ 0.243 µM)
- solubility [24]: < 0.1 µg/mL
- pIC50 [25]: 8.82
- pIC50 [26]: 8.74
- pIC50 [27]: 8.17
- pIC50 [28]: 8.96
- pIC50 [29]: 8.60
- pIC50 [30]: 8.39
- pIC50 [31]: 6.05
- pIC50 [32]: 8.32
- pIC50 [33]: 8.40
- pIC50 [34]: 8.32
- pIC50 [35]: 8.22
- pIC50 [36]: 7.47
- pIC50 [37]: 7.77

Structure (SMILES): N#Cc1cc(Cl)cc(Oc2cc(OCc3n[nH]c4cccnc34)ccc2Cl)c1
- pIC50 [1]: 8.44
- pIC50 [2]: 7.40
- pIC50 [3]: 6.13
- IC95 [4]: 307 nM
- IC95 [5]: 2770 nM
- IC95 [7]: 922 nM

Structure (SMILES): N#Cc1cc(Cl)cc(Oc2cc(OCc3n[nH]c4cnccc34)ccc2Cl)c1
- pIC50 [1]: 9.10
- pIC50 [2]: 8.89
- pIC50 [3]: 8.41
- IC95 [4]: 10.8 nM
- IC95 [5]: 34.2 nM
- IC95 [6]: 31 nM
- IC95 [7]: 34 nM

Structure (SMILES): O=C1Nc2ccc(Cl)cc2[C@@](C#CC2CC2)(C(F)(F)F)O1 [EFAVIRENZ]
- IC95 [4]: 4.6 nM
- IC95 [5]: 245 nM
- IC95 [6]: 87 nM
- IC95 [7]: 42 nM
